From ChEMBL document CHEMBL3407428, “Synthesis, in vitro and in vivo antitumor activity of scopoletin-cinnamic acid hybrids” (Eur J Med Chem, 2015)

Assays:
[1] = Cytotoxicity against human HCT116 cells assessed as growth inhibition at 10^-5 M after 72 hrs by MTT assay relative to control; assay type: functional; details: HCT-116, 72 h, read-out: GI
A549 [2] = test: Cytotoxicity against human A549 cells assessed as growth inhibition at 10^-5 M after 72 hrs by MTT assay relative to control; assay type: functional; details: A549, 72 h, read-out: GI
[3] = tested on: Lewis lung carcinoma cell line; test: Antitumor activity against mouse LLC cells allografted in C57BL/6 mouse assessed as tumor growth inhibition at 2.5 mg/kg, ip administered for 14 days measured on day 15 relative to control; assay type: functional; details: route intraperitoneal, read-out: TGI
In short: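 Female C57BL/6 mice (18–22 g) given 3 × 10^6 Lewis lung cancer cells subcutaneously in the right flank; dosing began 7 to 21 days after inoculation. Mice were randomized into groups of 10. Treatment was intraperitoneal daily for 14 days at 2.5, 5 or 10 mg/kg, with a saline control group. Tumors were excised and weighed when the mice were killed after 14 days.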

Mus musculus = test: Toxicity in C57BL/6 mouse allografted with mouse LLC cells assessed as decrease in body weight at 2.5 mg/kg, ip administered for 14 days measured during compound dosing; assay type: organism-based; design: dose 2.5 mg/kg, route intraperitoneal; details: in vivo, 336 h
In short: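 LLC-bearing female C57BL/6 mice (18–22 g; 3 × 10^6 cells s.c., right flank) were randomized into groups of 10 and dosed i.p. daily for 14 days, with a saline control. Body weight was recorded every day from the first treatment.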

MCF7 = test: Cytotoxicity against human MCF7 cells assessed as growth inhibition at 10^-5 M after 72 hrs by MTT assay relative to control; assay type: functional; details: MCF7, 72 h, read-out: GI
MDA-MB-231 [4] = test: Cytotoxicity against human MDA-MB-231 cells assessed as growth inhibition after 72 hrs by MTT assay; assay type: functional, cell-based; details: MDA-MB-231, 72 h
In short: (§1)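 MTT viability assay. Cells were seeded at 5000 per well, incubated overnight, then exposed to compound at a range of concentrations for 72 h. MTT was added from a 5 mg/mL stock for 4 h, and absorbance was read at 570 nm. IC50 (50% viability inhibition) was calculated by the logit method. Each concentration was run at least three times.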

HeLa = test: Cytotoxicity against human HeLa cells assessed as growth inhibition at 10^-5 M after 72 hrs by MTT assay relative to control; assay type: functional; details: read-out: GI
[5] = Cytotoxicity against human HCT116 cells assessed as growth inhibition after 72 hrs by MTT assay; assay type: functional, cell-based; details: HCT-116, 72 h; in short: as §1
MDA-MB-231 [6] = test: Cytotoxicity against human MDA-MB-231 cells assessed as growth inhibition at 10^-5 M after 72 hrs by MTT assay relative to control; assay type: functional; details: MDA-MB-231, 72 h, read-out: GI
A549 [7] = test: Cytotoxicity against human A549 cells assessed as growth inhibition after 72 hrs by MTT assay; assay type: functional, cell-based; details: A549, 72 h; in short: as §1

SMILES	inhibition of growth at 10 µM [1]	inhibition of growth at 10 µM (A549 [2])	inhibition in vivo at 2.5 mg/kg [3]	Activity (Mus musculus)	inhibition of growth at 10 µM (MCF7)	IC50 (MDA-MB-231 [4])	inhibition of growth at 10 µM (HeLa)	IC50 [5]	inhibition of growth at 10 µM (MDA-MB-231 [6])	IC50 (A549 [7])
COc1cccc2c1C(=O)c1c(O)c3c(c(O)c1C2=O)C[C@@](O)(C(=O)CO)C[C@@H]3O[C@H]1C[C@H](N)[C@H](O)[C@H](C)O1 [DOXORUBICIN]	79%	92%	52.5%	Toxic	84.9%	1550 nM	82%	477 nM	89.3%	1280 nM
COc1cc2ccc(=O)oc2cc1O [SCOPOLETIN]	1.36%	4.23%			2.63%	> 30000 nM	0.98%	> 30000 nM	8.47%	> 30000 nM
COc1ccc(/C=C/C(=O)Oc2cc3oc(=O)ccc3cc2OC)cc1	31.6%	0.53%			13.7%		19.5%		20.8%	
COc1cc2ccc(=O)oc2cc1OC(=O)/C=C/c1ccc(F)cc1	18%	21.4%			1.77%		3.89%		19.3%	
